From ChEMBL document CHEMBL1124684, “Studies on prodrugs. 10. Possible mechanism of N-dealkylation of N-masked norfloxacins having several active methylene groups” (J Med Chem, 1989) come the findings set out here.

What is called AUC is the area under the concentration-time curve, a measure of exposure.

Data set [1] relates to Mus musculus. Description: Serum concentration of the liberated Norfloxacin after oral administration 100 mg/kg in mice after the 0.5 h. It is filed as functional, organism-based. More on the design: dose 100 mg/kg. Summed up: (§1)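 Mice dosed orally at 100 mg/kg, suspended in 0.5% sodium carboxymethylcellulose. Animals killed by bleeding at 0.5, 1.0, 2.0 and 4.0 h; blood centrifuged, serum adjusted. NFLX in serum quantified by HPLC with UV detection at 280 nm. Stability of the masked compounds at pH 7.4 and 37 °C was checked beforehand by HPLC.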

For data set [2], the species on record is Mus musculus. Put plainly: (§2) Compound was evaluated for Area under curve in mice. It is filed as ADME, organism-based. Set-up: concentration or dose not given beside the values. As to conditions: in vivo.
The nature of data set [3]: as §2. It is filed as ADME, organism-based. More on the design: concentration or dose not given beside the values. As to conditions: mouse, in vivo.
Data set [4] deals with Mus musculus. Description: Serum concentration of the liberated Norfloxacin after oral administration (100 mg/kg) in mice after 2.0 hr. It is filed as functional, organism-based. Summed up:
as §1

In data set [5] the test system is Mus musculus. Put plainly: Serum concentration of the liberated Norfloxacin after oral administration (100 mg/kg) in mice after 4.0h. It is filed as functional, organism-based. Summed up: as §1
Data set [6] concerns Mus musculus. Put plainly: Serum concentration of the liberated Norfloxacin after oral administration 100 mg/kg in mice after the 4.0 h. It counts as functional, organism-based. More on the design: dose 100 mg/kg. A digest of the protocol: as §1
For data set [7], the system named is Mus musculus. Description: Serum concentration of the liberated Norfloxacin after oral administration (100 mg/kg) in mice after 1.0 hr. It counts as functional, organism-based. Summed up: as §1
The subject of data set [8] is Mus musculus. Description: Serum concentration of the liberated Norfloxacin after oral administration 100 mg/kg in mice after the 1.0 h. More on the design: dose 100 mg/kg. It counts as functional, organism-based. A digest of the protocol: as §1
The subject of data set [9] is Mus musculus. Put plainly: (§3) Serum concentration of the liberated Norfloxacin after oral administration (100 mg/kg) in mice after 0.5 hr. It counts as functional, organism-based. Summed up: as §1
The test system of data set [10] is Mus musculus. Put plainly: Serum concentration of the liberated Norfloxacin after oral administration 100 mg/kg in mice after the 2.0 h. It counts as functional, organism-based. Set-up: dose 100 mg/kg. A digest of the protocol: as §1
The test system of data set [11] is Mus musculus. The data set is described as §3. It is filed as functional, organism-based. Summed up: as §1
This is another data set of the same source.

Data set [12] concerns Mus musculus. Put plainly: Serum concentration of the liberated Norfloxacin after oral administration (100 mg/kg) in mice after 4.0h; ND is not detected. It counts as functional, organism-based. A digest of the protocol:
as §1

Data set [13] concerns Mus musculus. Put plainly: Serum concentration of the liberated Norfloxacin after oral administration (100 mg/kg) in mice after 0.5 hr; ND is not detected. It counts as functional, organism-based. Summed up:
as §1

Data set [14] relates to Mus musculus. Put plainly: Serum concentration of the liberated Norfloxacin after oral administration (100 mg/kg) in mice after 2.0h; ND is not detected. It is filed as functional, organism-based. Summed up:
as §1

For data set [15], the system named is Mus musculus. Put plainly: Serum concentration of the liberated Norfloxacin after oral administration (100 mg/kg) in mice after 1.0h; ND is not detected. It is filed as functional, organism-based. Summed up: as §1

In the case of `CCn1cc(C(=O)O)c(=O)c2cc(F)c(N3CCN(C(C)C(C)=O)CC3)cc21` (stereo not drawn), the Serum concentration in data set [1] stood at 2.63 µg/mL; in data set [4] it was 1.67 µg/mL; in data set [5], 0.63 µg/mL; in [6] it was 0.63 µg/mL; in data set [7] it was 1.68 µg/mL; in data set [8] it was 1.68 µg/mL. Further, the Serum concentration in data set [9] worked out at 2.63 µg/mL; in [10], 1.67 µg/mL. In addition, the AUC in data set [2] and in data set [3] was 5710 ng·h/mL each time.
As for `CCn1cc(C(=O)O)c(=O)c2cc(F)c(N3CCN(CC(C)=O)CC3)cc21`, the Serum concentration stood at 6.33 µg/mL in [11]; 3.96 µg/mL in data set [4]; 2.62 µg/mL in data set [5]; 2.62 µg/mL in [6]; 5.74 µg/mL in [7]; 5.74 µg/mL in [8]. The Serum concentration in [9] worked out at 6.33 µg/mL; in data set [10], 3.96 µg/mL. Also, the AUC in [2] worked out at 22010 ng·h/mL; in data set [3] it was 22000 ng·h/mL.
For `CCn1cc(C(=O)O)c(=O)c2cc(F)c(N3CCN(CC(C)O)CC3)cc21` (stereo not drawn), the Serum concentration result in data set [12], in [13], in data set [14] and in data set [15] was “Not detected” each time.
As to `CCOC(=O)CN1CCN(c2cc3c(cc2F)c(=O)c(C(=O)O)cn3CC)CC1`, the Serum concentration in data set [1] was determined as 3.77 µg/mL; in [4] it was 0.38 µg/mL; in data set [5] it was 0.42 µg/mL; in data set [6] it was 0.42 µg/mL; in [7], 1.37 µg/mL; in data set [8] it was 1.37 µg/mL. The figures for the Serum concentration in data set [9] and in [10] were 3.77 µg/mL and 0.38 µg/mL, respectively. For the same molecule, the AUC in [2] and in data set [3] was 3900 ng·h/mL in each case.
Consider `CCn1cc(C(=O)O)c(=O)c2cc(F)c(N3CCN(C(C)(C)C(C)=O)CC3)cc21`, for which the Serum concentration entry in data set [12], in data set [13], in [14] and in data set [15] was “Not detected” in each case.
Take `CCn1cc(C(=O)O)c(=O)c2cc(F)c(N3CCNCC3)cc21` [NORFLOXACIN]: the Serum concentration in data set [1] came out at 3.47 µg/mL; in data set [4], 1.12 µg/mL; in data set [5], 0.56 µg/mL; in data set [6], 0.56 µg/mL; in [7], 2.02 µg/mL; in [8], 2.02 µg/mL. Moreover, the values for the Serum concentration in data set [9] and in data set [10] were 3.47 µg/mL and 1.12 µg/mL, respectively. Moreover, the exposure (AUC) in data set [2] and in [3] was 6490 ng·h/mL throughout.
In the case of `CCn1cc(C(=O)O)c(=O)c2cc(F)c(N3CCN(CC#N)CC3)cc21`, the Serum concentration was 0.29 µg/mL in data set [1]; 1.15 µg/mL in data set [4]; 0.63 µg/mL in [5]; 0.63 µg/mL in data set [6]; 0.75 µg/mL in [7]; 0.75 µg/mL in [8]. Also, the Serum concentration worked out at 0.29 µg/mL in data set [9] and 1.15 µg/mL in data set [10]. Also, the AUC in data set [2] and in data set [3] was 3060 ng·h/mL in each case.
